Converted amounts (≈) assume the structure as drawn.
Columns and labels:
[1] = tested on: Staphylococcus epidermidis; assay: Antibacterial activity against coagulase-negative Staphylococcus epidermidis 051 by agar dilution method; format: functional
In short: (§1)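 MICs by agar dilution on Mueller-Hinton agar following CLSI guidelines. S. aureus ATCC 29213 and E. faecalis ATCC 29212 were run as quality controls with each set, and test-strain MICs were kept only if control MICs fell within acceptable ranges.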

[2] = tested on: Staphylococcus aureus; assay: Antibacterial activity against Tmp-susceptible coagulase-negative Staphylococcus aureus by agar dilution method; format: functional; in short: as §1
[3] = tested on: Staphylococcus aureus; assay: Antibacterial activity against methicillin-susceptible Staphylococcus aureus 505 by broth macrodilution method; format: functional
[4] = tested on: Staphylococcus epidermidis; assay: Antibacterial activity against coagulase-negative Staphylococcus epidermidis 051 after 10 passages in MBH without antibiotic by agar dilution method; format: functional
In short: (§2)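 After drug-selective serial passage, selected clones were passaged 10 times in antibiotic-free MHB. MICs were then redetermined, and the change is expressed as log2 dilution steps.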

[5] = tested on: Staphylococcus aureus; assay: Antibacterial activity against methicillin-resistant Staphylococcus aureus by agar dilution method; format: functional
In short: (§3)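 Agar dilution on Mueller-Hinton agar per CLSI guidelines. S. aureus ATCC 29213 and E. faecalis ATCC 29212 were run with each set, and test MICs were accepted only when the control strains fell within acceptable ranges.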

[6] = tested on: Staphylococcus aureus; assay: Antibacterial activity against vancomycin-resistant Staphylococcus aureus VRS1 assessed as change in MIC by agar dilution method after serial passages in the absence of antibiotic relative to control; format: functional
In short: (§4)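 Clones from the end of drug passage were transferred 10 times in MHB without antibiotic, then retested by agar dilution. MIC change is expressed as log2 dilution steps.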

[7] = tested on: Staphylococcus aureus; assay: Antibacterial activity against Staphylococcus aureus ATCC 29213 assessed as change in MIC by agar odilution method after serial passages in presence of antibiotic relative to control; format: functional, ATCC29213
In short: (§5)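 Serial passage under drug. Inoculum was ~1 × 10^6 CFU/ml from overnight MHA growth, in 1 ml MHB at 35°C for 24 h. Drug ranged from 4 log2 steps above to 3 log2 steps below the MIC. […] MIC change is given as log2 steps.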

[8] = tested on: Staphylococcus aureus; assay: Antibacterial activity against methicillin-susceptible Staphylococcus aureus ATCC 29213 after 50 passages by agar dilution method; format: functional; details: ATCC29213
In short: (§6)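 Daily serial passage for up to 50 days at 35°C for 24 h in 1 ml MHB. […] Each transfer used 10 µl from the tube nearest the MIC (1–2 dilutions below) with the same turbidity as the drug-free control. […] MICs were measured by agar dilution, with changes given as log2 steps.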

[9] = tested on: Staphylococcus epidermidis; assay: Antibacterial activity against methicillin-resistant coagulase-negative Staphylococcus epidermidis 074 by broth macrodilution method; format: functional
[10] = tested on: Staphylococcus aureus; assay: Antibacterial activity against vancomycin-resistant Staphylococcus aureus VRS1 assessed as change in MIC by agar dilution method after serial passages in presence of antibiotic relative to control; format: functional; in short: as §6
[11] = tested on: Staphylococcus aureus; assay: Antibacterial activity against vancomycin-resistant Staphylococcus aureus VRS1 after 10 passages in MHB without antibiotic by agar dilution method; format: functional; in short: as §4
[12] = tested on: Staphylococcus aureus; assay: Antibacterial activity against Staphylococcus aureus 145 after 10 passages in MHB without antibiotic by agar dilution method; format: functional; in short: as §2
[13] = tested on: Staphylococcus epidermidis; assay: Antibacterial activity against coagulase-negative Staphylococcus epidermidis 225 after 10 passages in MBH without antibiotic by agar dilution method; format: functional; in short: as §2
[14] = tested on: Staphylococcus aureus; assay: Antibacterial activity against vancomycin-resistant Staphylococcus aureus VRS1 by broth macrodilution method; format: functional
In short: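 Michigan VRSA strain, one of 12 staphylococci later used in time-kill studies. MIC was determined by broth macrodilution and reported in μg/ml.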

[15] = tested on: Staphylococcus epidermidis; assay: Antibacterial activity against coagulase-negative Staphylococcus epidermidis 051 assessed as change in MIC by agar dilution method after serial passages in the absence of antibiotic relative to control; format: functional; in short: as §2
[16] = tested on: Staphylococcus epidermidis; assay: Antibacterial activity against methicillin-resistant, vancomycin-intermediate coagulase-negative Staphylococcus epidermidis 225 by agar dilution method; format: functional; in short: as §3
[17] = tested on: Staphylococcus epidermidis; assay: Antibacterial activity against coagulase-negative Staphylococcus epidermidis 057 by agar dilution method; format: functional
In short: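 Agar dilution MIC determined on Mueller-Hinton agar following CLSI guidelines. S. aureus ATCC 29213 and Enterococcus faecalis ATCC 29212 were run as quality controls with each set, and test MICs were accepted only when the control MICs fell within acceptable ranges. Test organism was a coagulase-negative S. epidermidis strain.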

[18] = tested on: Staphylococcus aureus; assay: Antibacterial activity against methicillin-susceptible Staphylococcus aureus by agar dilution method; format: functional; in short: as §3
[19] = tested on: Staphylococcus epidermidis; assay: Antibacterial activity against coagulase-negative Staphylococcus epidermidis 345 assessed as change in MIC by agar dilution method after serial passages in presence of antibiotic relative to control; format: functional; in short: as §5
[20] = tested on: Staphylococcus aureus; assay: Antibacterial activity against methicillin-resistant Staphylococcus aureus 145 by broth macrodilution method; format: functional
[21] = tested on: Staphylococcus aureus; assay: Antibacterial activity against Tmp-resistant Staphylococcus aureus by agar dilution method; format: functional; in short: as §1
[22] = tested on: Staphylococcus aureus; assay: Antibacterial activity against Staphylococcus aureus 145 assessed as change in MIC by agar dilution method after serial passages in the absence of antibiotic relative to control; format: functional; in short: as §2
[23] = tested on: Staphylococcus epidermidis; assay: Antibacterial activity against coagulase-negative Staphylococcus epidermidis 345 after 10 passages in MBH without antibiotic by agar dilution method; format: functional; in short: as §2
[24] = tested on: Staphylococcus aureus; assay: Antibacterial activity against Tmp-susceptible Staphylococcus aureus by agar dilution method; format: functional; in short: as §1
[25] = tested on: Staphylococcus epidermidis; assay: Antibacterial activity against methicillin-susceptible coagulase-negative Staphylococcus epidermidis 051 by broth macrodilution method; format: functional
[26] = tested on: coagulase-negative staphylococci; assay: Antibacterial activity against Tmp-resistant coagulase-negative staphylococci by agar dilution method
[27] = tested on: Staphylococcus aureus; assay: Antibacterial activity against Staphylococcus aureus ATCC 43300 assessed as change in MIC by agar dilution method after serial passages in presence of antibiotic relative to control; format: functional; in short: as §5
[28] = tested on: Staphylococcus aureus; assay: Antibacterial activity against methicillin-resistant Staphylococcus aureus 507 by broth macrodilution method; format: functional
[29] = tested on: Staphylococcus aureus; assay: Antibacterial activity against methicillin-resistant Staphylococcus aureus ATCC 43300 after 50 passages by agar dilution method; format: functional; details: ATCC43300; in short: as §5
[30] = tested on: Staphylococcus epidermidis; assay: Antibacterial activity against coagulase-negative Staphylococcus epidermidis 057 after 10 passages in MBH without antibiotic by agar dilution method; format: functional; in short: as §2
[31] = tested on: Staphylococcus aureus; assay: Antibacterial activity against Staphylococcus aureus 145 assessed as change in MIC by agar dilution method after serial passages in presence of antibiotic relative to control; format: functional; in short: as §5
[32] = tested on: Staphylococcus epidermidis; assay: Antibacterial activity against coagulase-negative Staphylococcus epidermidis 197 assessed as change in MIC by agar dilution method after serial passages in presence of antibiotic relative to control; format: functional; in short: as §5
[33] = tested on: Staphylococcus aureus; assay: Antibacterial activity against methicillin-susceptible Staphylococcus aureus ATCC 29213 by broth macrodilution method; format: functional; details: ATCC29213
[34] = tested on: Staphylococcus epidermidis; assay: Antibacterial activity against methicillin-resistant coagulase-negative Staphylococcus epidermidis 345 by broth macrodilution method; format: functional
[35] = tested on: Staphylococcus epidermidis; assay: Antibacterial activity against coagulase-negative Staphylococcus epidermidis 057 assessed as change in MIC by agar dilution method after serial passages in presence of antibiotic relative to control; format: functional; in short: as §5
[36] = tested on: Staphylococcus epidermidis; assay: Antibacterial activity against coagulase-negative Staphylococcus epidermidis 051 assessed as change in MIC by agar dilution method after serial passages in presence of antibiotic relative to control; format: functional; in short: as §5
[37] = tested on: Staphylococcus aureus; assay: Antibacterial activity against methicillin-susceptible, vancomycin-intermediate Staphylococcus aureus 505 after 50 passages by agar dilution method; format: functional; in short: as §6

## COc1cc(Cc2cnc(N)nc2N)cc(/C=C/C(=O)N2N=Cc3ccccc3C2c2cnc(N3CCOCC3)nc2)c1OC (centres undefined)
[1]
  MIC: 0.5 µg/mL (≈ 0.823 µM)
[2]
  MIC: ≤ 0.008 µg/mL
[3]
  MIC: 0.03 µg/mL (≈ 0.0494 µM)
[4]
  MIC: 1 µg/mL (≈ 1.65 µM)
[5]
  MIC50: 0.03 µg/mL (≈ 0.0494 µM)
  MIC90: 0.25 µg/mL (≈ 0.411 µM)
[6]
  fold change (FC): 0
[7]
  fold change (FC): 4
[8]
  MIC: 1 µg/mL (≈ 1.65 µM)
[9]
  MIC: 0.25 µg/mL (≈ 0.411 µM)
[10]
  fold change (FC): 8
[11]
  MIC: > 128 µg/mL
[12]
  MIC: 128 µg/mL (≈ 211 µM)
[13]
  MIC: 2 µg/mL (≈ 3.29 µM)
[14]
  MIC: 1 µg/mL (≈ 1.65 µM)
[15]
  fold change (FC): -6
[16]
  MIC: 0.25 µg/mL (≈ 0.411 µM)
[17]
  MIC: 8 µg/mL (≈ 13.2 µM)
[18]
  MIC50: 0.03 µg/mL (≈ 0.0494 µM)
  MIC90: 0.25 µg/mL (≈ 0.411 µM)
[19]
  fold change (FC): 6
[20]
  MIC: 0.25 µg/mL (≈ 0.411 µM)
[21]
  MIC50: 0.25 µg/mL (≈ 0.411 µM)
  MIC90: 0.5 µg/mL (≈ 0.823 µM)
[22]
  fold change (FC): 0
[23]
  MIC: 2 µg/mL (≈ 3.29 µM)
[24]
  MIC50: 0.03 µg/mL (≈ 0.0494 µM)
  MIC90: 0.06 µg/mL (≈ 0.0987 µM)
[25]
  MIC: 0.25 µg/mL (≈ 0.411 µM)
[26]
  MIC50: 0.125 µg/mL (≈ 0.206 µM)
  MIC90: 1 µg/mL (≈ 1.65 µM)
[27]
  fold change (FC): 5
[28]
  MIC: 0.25 µg/mL (≈ 0.411 µM)
[29]
  MIC: 2 µg/mL (≈ 3.29 µM)
[30]
  MIC: 128 µg/mL (≈ 211 µM)
[31]
  fold change (FC): 9
[32]
  fold change (FC): 4
[33]
  MIC: 0.06 µg/mL (≈ 0.0987 µM)
[34]
  MIC: 0.125 µg/mL (≈ 0.206 µM)
[35]
  fold change (FC): 5
[36]
  fold change (FC): 7
[37]
  MIC: 2 µg/mL (≈ 3.29 µM)

## COc1ncc(C2c3ccccc3C=NN2C(=O)/C=C/c2cc(Cc3cnc(N)nc3N)cc(OC)c2OC)cn1 (centres undefined)
[1]
  MIC: 0.25 µg/mL (≈ 0.452 µM)
[2]
  MIC: ≤ 0.008 µg/mL
[3]
  MIC: 0.03 µg/mL (≈ 0.0543 µM)
[4]
  MIC: 16 µg/mL (≈ 29 µM)
[5]
  MIC50: 0.03 µg/mL (≈ 0.0543 µM)
  MIC90: 0.25 µg/mL (≈ 0.452 µM)
[6]
  fold change (FC): -1
[7]
  fold change (FC): 8
[8]
  MIC: 8 µg/mL (≈ 14.5 µM)
[9]
  MIC: 0.06 µg/mL (≈ 0.109 µM)
[10]
  fold change (FC): 9
[11]
  MIC: 128 µg/mL (≈ 232 µM)
[12]
  MIC: 16 µg/mL (≈ 29 µM)
[13]
  MIC: 8 µg/mL (≈ 14.5 µM)
[14]
  MIC: 1 µg/mL (≈ 1.81 µM)
[15]
  fold change (FC): -2
[16]
  MIC: 0.25 µg/mL (≈ 0.452 µM)
[17]
  MIC: 8 µg/mL (≈ 14.5 µM)
[18]
  MIC50: 0.03 µg/mL (≈ 0.0543 µM)
  MIC90: 0.25 µg/mL (≈ 0.452 µM)
[19]
  fold change (FC): 7
[20]
  MIC: 0.25 µg/mL (≈ 0.452 µM)
[21]
  MIC50: 0.25 µg/mL (≈ 0.452 µM)
  MIC90: 0.5 µg/mL (≈ 0.905 µM)
[22]
  fold change (FC): -4
[23]
  MIC: 2 µg/mL (≈ 3.62 µM)
[24]
  MIC50: 0.03 µg/mL (≈ 0.0543 µM)
  MIC90: 0.03 µg/mL (≈ 0.0543 µM)
[25]
  MIC: 0.125 µg/mL (≈ 0.226 µM)
[26]
  MIC50: 0.125 µg/mL (≈ 0.226 µM)
  MIC90: 0.5 µg/mL (≈ 0.905 µM)
[27]
  fold change (FC): 7
[28]
  MIC: 0.06 µg/mL (≈ 0.109 µM)
[29]
  MIC: 4 µg/mL (≈ 7.24 µM)
[30]
  MIC: 128 µg/mL (≈ 232 µM)
[31]
  fold change (FC): 9
[32]
  fold change (FC): 5
[33]
  MIC: 0.03 µg/mL (≈ 0.0543 µM)
[34]
  MIC: 0.06 µg/mL (≈ 0.109 µM)
[35]
  fold change (FC): 4
[36]
  fold change (FC): 8
[37]
  MIC: 1 µg/mL (≈ 1.81 µM)

— ChEMBL document CHEMBL1649147, “Antistaphylococcal activity of dihydrophthalazine antifolates, a family of novel antibacterial drugs” (2009)
